# Screening results from PubChem.
# FXIIa inh: inhibitors of human coagulation factor XIIa | P00748 | purified FXIIa, Boc-QGR-AMC fluorogenic substrate, 2 h | inhibition, % at 5 µM | 220,000 compounds, 0.3% hits | AID 800; in the data active = inhibition above about 40%
# Target sequence (P00748 20-372 limits assumed): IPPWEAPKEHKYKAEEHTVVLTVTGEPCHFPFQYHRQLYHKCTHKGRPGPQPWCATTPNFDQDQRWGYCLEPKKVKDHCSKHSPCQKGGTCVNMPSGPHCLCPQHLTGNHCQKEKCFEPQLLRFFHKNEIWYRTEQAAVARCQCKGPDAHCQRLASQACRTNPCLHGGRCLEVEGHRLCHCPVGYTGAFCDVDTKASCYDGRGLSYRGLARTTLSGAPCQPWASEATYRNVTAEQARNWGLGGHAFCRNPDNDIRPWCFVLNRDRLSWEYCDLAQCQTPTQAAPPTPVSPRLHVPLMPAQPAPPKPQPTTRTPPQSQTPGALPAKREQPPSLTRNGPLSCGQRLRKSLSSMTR
# Target sequence (P00748 373-615 limits assumed): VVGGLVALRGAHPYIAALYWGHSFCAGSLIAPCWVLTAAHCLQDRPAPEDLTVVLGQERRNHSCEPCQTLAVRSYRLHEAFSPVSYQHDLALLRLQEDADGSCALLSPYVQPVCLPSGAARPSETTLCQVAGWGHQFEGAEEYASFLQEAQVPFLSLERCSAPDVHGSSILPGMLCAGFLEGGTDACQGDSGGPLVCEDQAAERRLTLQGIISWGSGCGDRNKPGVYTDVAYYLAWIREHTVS
# Thrombin inh: blocks human thrombin protease activity; P00734; 220,000 compounds, 0.26% hits; inhibition, % at 5 µM; alpha-thrombin, Boc-VPR-AMC fluorogenic substrate cleavage;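 active = inhibition at or above 40%; inactive = inhibition below 40%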
#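 Test system: human alpha-thrombin protein / Dosing: one concentration per compound, 5 µM, with 0.2% DMSO / Medium: pH 7.5 Tris-saline with Tween 20 / Benchmarks: no-compound enzyme wells and no-enzyme blanks / Read-out basis: percent inhibition of thrombin substrate cleavage / Timing: reaction at room temperature / Measured by: fluorescence, ex 355 nm, em 460 nm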
# FXIa inh 1536: factor XIa (human) inhibition | P03951 | purified FXIa, Boc-Glu-Ala-Arg-AMC fluorogenic substrate | inhibition, % at 5 µM | 220,000 compounds, 0.14% hits | AID 798;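 active = inhibition of at least 40%; inactive = inhibition below 40%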;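 also: fluorescence of freed AMC excited at 355 nm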
# Platelet DG rel: modulates dense granule release in human platelets; 300,000 compounds, 0.22% hits; human platelet-rich plasma, SFLLRN dense granule ATP release, luminescence; inhibition, %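 (compounds screened at 7.5 µM in platelet-rich plasma)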;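 active = mean replicate score, as percent of positive control, at or above 50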
# Wee1 degr inh: inhibitors of human Wee1 degradation. HeLa Luc-Wee1K328M stability, luciferase luminescence; 100% = proteasome inhibitor MG132 effect. reporter increase, % at 5 µM. 220,000 compounds, 1.2% hits. AID 1321;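 active = activation above the mean of all tested compounds plus 3 SD, set per screening run, cut at about 8.8% in these data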;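 also: cells exposed to compound for 20 h before luminescence read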
# KLK5 inh: blocks human kallikrein 5 protease activity | Q9Y337 | recombinant hK5, fluorogenic AMC substrate cleavage | inhibition, % at 5 µM | 210,000 compounds, 0.59% hits | AID 873;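 active = inhibition of 40% or more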
# A number is an active result; i = inactive; nt = no result shown. Rows were chosen to be rich in hits. Some 1.8% of all compounds tested hit in one or more screens of this group.
SMILES,FXIIa inh,Thrombin inh,FXIa inh 1536,Platelet DG rel,Wee1 degr inh,KLK5 inh
CCc1[nH]nc2c1C(c1cccnc1)C(C#N)=C(N)O2 (stereo not drawn),i,i,i,i,i,i
CCOc1ccc(N/C=C/C(=O)c2ccccc2)c([N+](=O)[O-])c1,i,i,i,85,i,i
Nc1nc(CCl)nc(Nc2ccccc2)n1,i,i,i,i,i,i
COc1ccc(N2C(=O)C(CC(=O)Nc3ccccc3)N(CCc3ccc(OC)c(OC)c3)C2=O)cc1 (stereo not drawn),i,i,i,i,i,i
COc1ccc(CNc2nc(-c3cccnc3)nn2C(=O)CC(C)C)cc1,i,95.3,i,i,i,i
O=C(CN1CCN(c2ccccn2)CC1)Nc1ccc(Oc2ccccc2)cc1,56,i,i,i,i,i
CC1CN(C(=S)Nc2cccc(Cl)c2Cl)CC(C)O1 (stereo not drawn),nt,nt,nt,i,nt,nt
Cc1ccc(-n2c(N)c(C#N)c(-c3ccccc3)c(C#N)c2=O)cc1,i,i,i,87.5,i,i
Cc1ccc(S(=O)(=O)N2CC[C@@H]2C(=O)O)cc1,nt,nt,nt,i,nt,nt
CCCc1nc2c(=O)n(C)c(=O)nc-2n(C)n1,i,i,i,nt,i,i
O=C1CC(N2CCN(Cc3ccc(Cl)cc3)CC2)C(=O)N1CCc1ccccc1 (stereo not drawn),40.8,i,i,i,i,i
Cc1ccc(OCC(=O)NNC(=O)C2CCCO2)c(C)c1 (stereo not drawn),i,i,i,i,i,nt
Cc1ccc(C)c(S(=O)(=O)NCCN2CCOCC2)c1,nt,nt,nt,i,nt,nt
CC(=O)c1cccc(-n2nnnc2SCC(=O)N2CCCC2)c1,i,i,i,50,i,i
Cc1cc(C)c(S(=O)(=O)Nc2ccc(N(C)C)cc2)c(C)c1-n1cnnn1,nt,nt,nt,i,nt,nt
O=C(O)c1ccc(-c2nc(-c3ccccc3)cs2)cc1,i,i,i,i,9.6,i
CCc1ccc(NC(=O)CCC(=O)c2ccccc2)cc1,nt,nt,nt,i,nt,nt
CC1CCN(CCC(=O)N/N=C/c2ccc([N+](=O)[O-])cc2)CC1,i,i,i,i,i,i
CCNC(=S)NCc1ccc2c(c1)OCO2,i,i,i,i,i,i
CCN(CC)S(=O)(=O)c1ccc(N2CCN(S(=O)(=O)c3ccc4c(c3)OCCO4)CC2)nc1,i,i,i,i,i,i
O=C(NNC(=O)C1CC1c1ccccc1)c1cccc([N+](=O)[O-])c1 (stereo not drawn),i,i,i,i,11,i
CSc1c(CC(=O)NCCO)n(C)c2ccccc12,i,i,i,i,i,50.9
COC(c1ccccc1)c1nnc(CCC(=O)N(C)Cc2cccc(-n3cccn3)c2)o1 (stereo not drawn),nt,40,i,i,i,nt
Cc1cc(OCC(=O)Nc2ccc(CN3CCCCC3)cc2)ccc1Cl,i,i,i,i,i,42.4
CC(Nc1c[nH]c(=O)[nH]c1=O)c1ccccc1 (stereo not drawn),nt,nt,nt,i,nt,nt
SMILES,FXIIa inh,Thrombin inh,FXIa inh 1536,Platelet DG rel,Wee1 degr inh,KLK5 inh
Nn1c(Cc2cccc3ccccc23)nnc1SCCOc1ccc(F)cc1,41,i,i,i,i,i
O=C1NC(c2ccc3c(c2)OCO3)Oc2ccccc21 (stereo not drawn),i,i,i,i,i,i
CCOc1cccc(CN(C)CC2CCCN(CCc3ccc(Cl)cc3)C2)c1O (stereo not drawn),nt,nt,nt,i,nt,nt
Cc1ccc(C)n1-c1ccc(-c2nnco2)cc1,i,40,i,i,i,i
COC(C/C=C/[C@@H](O)COCc1ccccc1)OC,i,i,i,i,nt,46
Cc1cc(-c2ccc(N3CCOCC3)cc2)nc2ccccc12,i,i,i,i,i,i
CCOc1ccc(Nc2nc(N)nc(CCl)n2)cc1,i,i,i,i,i,i
CCOC(=O)C1(CCCc2ccccc2)CCN(C(=O)C2CCCO2)CC1 (stereo not drawn),i,i,i,i,i,i
CCCc1cc(-c2nc(N)ncc2-c2csc(C)n2)c(O)cc1OC,i,i,i,i,i,i
C/C(Cn1cnc([N+](=O)[O-])n1)=N\NC(=O)c1ccc(O)cc1O,i,i,i,i,i,i
CCOC(=O)c1ccc(NC(=O)CCc2ccc(C)o2)cc1,i,i,i,62,i,i
COc1ccc(Cn2nnnc2C(c2cc(OC)ccc2OC)N2CCC(C(N)=O)CC2)cc1 (stereo not drawn),i,i,i,i,i,70.3
COc1ccc(/C=C2/SC(=S)N(n3c(C)ccc3C)C2=O)cc1,83.7,i,i,i,i,i
COc1cc2c(cc1OC)-c1cc(Nc3ccc(C(=O)O)cc3)nc(=O)n1CC2,nt,nt,nt,i,nt,nt
Cc1ccccc1-n1cnc2cc(NCc3cccs3)ccc21,i,41,i,i,i,40
Fc1ccc(-c2nc(-c3cnccn3)no2)c(Cl)c1,i,i,i,i,9.4,i
Cc1sc2nc(N)sc2c1C,i,i,i,nt,i,63
Cc1cc(Br)c2[nH]c3c(c2c1)CCCC3=O,54,i,i,i,i,i
Cc1ccccc1Nc1nc(N)c2ccccc2n1,i,i,i,57.5,i,i
O=C(/C=C/c1ccc([N+](=O)[O-])cc1)Nc1cccnc1,i,i,i,i,10,i
Cc1ccc(S(=O)(=O)NCC(=O)OCC(=O)NC(=O)c2cccn2C)cc1,i,i,i,i,i,i
Cc1cccc(N2CCN(C3=NC(=O)C(=C4CCCCC4)S3)CC2)c1,i,i,i,i,i,119.9
N#Cc1cc(C#N)c(N2CCN(c3ccccn3)CC2)nc1N,i,i,i,i,i,i
Cc1[nH][nH]c(=O)c1C(c1cc([N+](=O)[O-])ccc1O)c1c(C)[nH][nH]c1=O,i,i,i,i,i,57
CN(C)c1ccc(Nc2nc(N)c3ccccc3n2)cc1,nt,nt,nt,80.3,nt,nt
SMILES,FXIIa inh,Thrombin inh,FXIa inh 1536,Platelet DG rel,Wee1 degr inh,KLK5 inh
COc1ccc(C(=O)NCCS(=O)(=O)N2CCc3ccccc3C2)cc1,nt,nt,nt,i,nt,nt
N#Cc1cn(-c2ccccc2)nc1-c1ccc2c(c1)OCCO2,i,i,i,i,i,i
CCCc1cc(-c2nc(N)ncc2-c2ccc3c(c2)OCCCO3)c(O)cc1OC,i,i,i,70,i,i
CC(C)c1ccc(NC(=S)Nc2ccc3cn[nH]c3c2)cc1,i,42,i,i,i,i
O=C1CCCc2c1[nH]c1c(Br)cccc21,i,i,i,i,i,i
COc1cccc(NC(C(=O)Nc2cccc(C(C)=O)c2)c2ccccc2)c1 (stereo not drawn),54,i,i,i,i,i
Cc1ccc(S(=O)(=O)Nc2n[nH]nc2C(=O)NC2CCCCC2)cc1,i,i,i,i,i,i
CCC(C(=O)NCCc1ccc(S(N)(=O)=O)cc1)c1ccccc1 (stereo not drawn),nt,nt,nt,i,nt,nt
O=[N+]([O-])c1cccc(S(=O)(=O)NCCOc2cccc3cccnc23)c1,nt,nt,nt,i,nt,nt
